PMC11000255 (Journal of the American Chemical Society, 2024)
Values belong to the compound of their own block, whether it stands above or below them.

How the values were obtained:
ionization constants = type: physicochemical
[1] = type: physicochemical; details: excess of butylamine; for fold increased half-life / diminished rate compared to salicylaldehyde: vs salicylaldehyde
R140Q-IDH2 = R140Q-IDH2 (Homo sapiens, UniProt P48735, R140Q); experiment: reductive activity; type: biochemical
Procedure, shortened: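 Lysates of HEK293T cells expressed recombinant R140Q-IDH2, alone or with K299R or K299R/K413R added. Lysate was preincubated with the test compound (single-point 100 µM, or a dose series; 2 h, 20 °C). 2-HG production from α-KG substrate (0.6 mM, 1 h, 25 °C) was measured.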

ABHD12 [2] = molecular target: T1, ABHD12 (Homo sapiens, UniProt Q8N2K0); experiment: TMT18plex lysine ligandability profiling, ABHD12; type: binding; details: both MDA-MB-231 and MDA-MB-436 cell lines
T1 sequence (Q8N2K0 1-398): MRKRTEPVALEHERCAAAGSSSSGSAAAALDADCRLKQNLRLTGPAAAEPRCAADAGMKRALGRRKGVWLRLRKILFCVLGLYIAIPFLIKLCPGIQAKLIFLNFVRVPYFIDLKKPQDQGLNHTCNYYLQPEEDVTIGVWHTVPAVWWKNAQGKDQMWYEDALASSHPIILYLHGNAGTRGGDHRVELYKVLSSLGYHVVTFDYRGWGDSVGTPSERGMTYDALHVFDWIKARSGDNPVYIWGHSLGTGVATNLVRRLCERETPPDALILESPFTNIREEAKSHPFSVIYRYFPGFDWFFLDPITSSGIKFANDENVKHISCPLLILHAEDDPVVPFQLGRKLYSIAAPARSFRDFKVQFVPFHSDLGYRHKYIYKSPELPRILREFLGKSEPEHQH
Procedure, shortened: (§1)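 Live MDA-MB-231 or MDA-MB-436 breast cancer cells were exposed to the test compound (100 µM, 8 h) or DMSO vehicle. Lysates (soluble and insoluble fractions) were chased with a desthiobiotin-tagged lysine-specific STP ester probe, trypsin-digested, streptavidin-enriched and quantified by TMTpro-18plex. Lysines had to be quantified in all biological triplicates and TMT channels. A lysine counted as liganded at ≥60% loss of probe enrichment relative to DMSO.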

WT-IDH2 = WT-IDH2 (Homo sapiens, UniProt P48735); experiment: oxidative IDH2 activity; type: biochemical
Procedure, shortened: (§2)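 HEK293T lysates expressed recombinant IDH2: WT, K299 mutants, K413R, or double K299R/K413R. Lysate was preincubated with the test compound (single-point 100 µM, or a dose series; 1 h, 37 °C). α-KG production from D-(+)-threo-isocitrate (1.3 mM, 1 h, 25 °C) was measured.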

IDH2 = IDH2 (Homo sapiens, UniProt P48735); experiment: immunoblotting analysis of IDH2 homodimerization
Procedure, shortened: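 Flag-tagged WT- and R140Q-IDH2, with K299 and K413 mutants, were recombinantly expressed in HEK293T cells. Lysates were treated with the test compound, and IDH2 homodimer formation was read by immunoblot.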

transthyretin (TTR) = transthyretin (TTR) (Homo sapiens, UniProt P02766); experiment: TMT18plex lysine ligandability profiling, TTR; type: binding; details: liganded = ≥60% reduction in probe enrichment; single meroterpenoid
Procedure, shortened: as §1

K299R-IDH2 = K299R-IDH2 (Homo sapiens, UniProt P48735, K299R); experiment: oxidative IDH2 activity, K299R-IDH2 in HEK293T cell lysates; type: biochemical
Procedure, shortened: as §2

ABHD12 [3] = molecular target: T1, ABHD12; experiment: immunoblot analysis of high-molecular-weight ABHD12 aggregates; details: recombinant ABHD12, immunoblot
Procedure, shortened: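 Flag-tagged WT and K373R ABHD12 expressed recombinantly in HEK293T cells; lysates treated with increasing test compound, then labeled with TAMRA-FP. Read-out by in-gel fluorescence plus Western blot, tracking monomeric and high-molecular-weight ABHD12 bands.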

K413R-IDH2 = K413R-IDH2 (Homo sapiens, UniProt P48735, K413R); experiment: oxidative IDH2 activity, K413R-IDH2 in HEK293T cell lysates; type: biochemical
Procedure, shortened: as §2

K373R-ABHD12 = K373R-ABHD12 (Homo sapiens, UniProt Q8N2K0, K373R); experiment: LC/MS-based LPS hydrolysis assay, K373R-ABHD12 in HEK293T cell lysates; type: biochemical
Procedure, shortened: (§3)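 Recombinant ABHD12 (WT, S246A and K373 mutants) was expressed in HEK293T cells and used as cell lysate. Lysate was preincubated with the test compound (single-point 100 µM, or a dose series; 1 h, 37 °C), then given 17:1 LPS substrate (100 µM, 20 min, 37 °C).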

WT-ABHD12 = molecular target: T2, WT-ABHD12 (Homo sapiens, UniProt Q8N2K0); experiment: LC/MS-based LPS hydrolysis assay, WT-ABHD12 in HEK293T cell lysates; type: biochemical
T2 sequence (Q8N2K0 1-398): T1 sequence (Q8N2K0 1-398)
Procedure, shortened: as §3

K299R/K413R-IDH2 = K299R/K413R-IDH2 (Homo sapiens, UniProt P48735, K299R/K413R); experiment: oxidative IDH2 activity, K299R/K413R-IDH2 in HEK293T cell lysates; type: biochemical
WT-PFKM = WT-PFKM (Homo sapiens, UniProt P08237); experiment: F6P phosphorylation assay, WT-PFKM in HEK293T cell lysates; type: biochemical
Procedure, shortened: (§4)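 Epitope-tagged WT-PFKM or K678R-PFKM was recombinantly expressed in HEK293T cells and used as lysate. Lysate was preincubated with the test compound (single-point 100 µM, or a dose series; 2 h, 37 °C).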

MDA-MB-231 cells [4] = experiment: untargeted lipidomics profiling of treated cells; type: cell-based, human; details: 100 μM, 8 h
K678R-PFKM = K678R-PFKM (Homo sapiens, UniProt P08237, K678R); experiment: F6P phosphorylation assay, K678R-PFKM in HEK293T cell lysates; type: biochemical
Procedure, shortened: as §4

[5] = molecular target: mitochondrial citrate synthase (CS) (Homo sapiens, UniProt O75390); experiment: TMT18plex lysine ligandability profiling, CS; type: binding; details: MDA-MB-231 cells
Procedure, shortened: as §1

stathmin (STMN1) = stathmin (STMN1) (Homo sapiens, UniProt P16949); experiment: TMT18plex lysine ligandability profiling, STMN1; type: binding; details: 100 μM, 8 h, breast cancer cells
Procedure, shortened: as §1

prohibitin-2 (PHB2) = prohibitin-2 (PHB2) (Homo sapiens, UniProt Q99623); experiment: TMT18plex lysine ligandability profiling, PHB2; type: binding; details: 100 μM, 8 h, breast cancer cells
Procedure, shortened: as §1

[6] = phenolic core of ubiquinol; cited from earlier work
MDA-MB-231 cells [7] = experiment: in-gel fluorescence profiling of clickable probes; type: cell-based, human; details: in MDA-MB-231 cells
annexin A4 (ANXA4) = annexin A4 (ANXA4) (Homo sapiens, UniProt P09525); experiment: TMT18plex lysine ligandability profiling, ANXA4; type: binding; details: liganded = ≥60% reduction in probe enrichment; single meroterpenoid
Procedure, shortened: as §1

OCIAD2 = OCIAD2 (Homo sapiens, UniProt Q56VL3); experiment: TMT18plex lysine ligandability profiling, OCIAD2; type: binding; details: 100 μM, 8 h
Procedure, shortened: as §1

Chain of OCIAD2 (Q56VL3 whole entry): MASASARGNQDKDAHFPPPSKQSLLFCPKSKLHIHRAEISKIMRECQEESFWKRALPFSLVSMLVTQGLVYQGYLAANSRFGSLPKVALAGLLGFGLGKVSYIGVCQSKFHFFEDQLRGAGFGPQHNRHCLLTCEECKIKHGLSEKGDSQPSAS
Chain of K299R/K413R-IDH2 (P48735 40-452 K299R/K413R): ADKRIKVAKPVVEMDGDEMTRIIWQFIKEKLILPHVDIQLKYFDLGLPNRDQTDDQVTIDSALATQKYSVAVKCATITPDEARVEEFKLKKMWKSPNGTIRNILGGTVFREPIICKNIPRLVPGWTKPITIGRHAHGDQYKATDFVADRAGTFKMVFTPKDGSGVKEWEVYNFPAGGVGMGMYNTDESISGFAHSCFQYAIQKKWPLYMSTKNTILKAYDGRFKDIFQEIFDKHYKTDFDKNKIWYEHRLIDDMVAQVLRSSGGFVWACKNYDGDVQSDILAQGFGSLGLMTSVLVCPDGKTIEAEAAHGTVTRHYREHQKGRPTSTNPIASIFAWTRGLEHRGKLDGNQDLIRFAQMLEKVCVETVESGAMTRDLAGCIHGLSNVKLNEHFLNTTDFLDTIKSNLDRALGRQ
Chain of stathmin (STMN1) (P16949 whole entry): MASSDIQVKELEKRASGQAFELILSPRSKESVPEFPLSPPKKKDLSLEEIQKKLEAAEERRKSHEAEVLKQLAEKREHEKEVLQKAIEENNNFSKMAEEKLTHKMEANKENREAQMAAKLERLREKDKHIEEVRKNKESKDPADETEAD
Chain of prohibitin-2 (PHB2) (Q99623 whole entry): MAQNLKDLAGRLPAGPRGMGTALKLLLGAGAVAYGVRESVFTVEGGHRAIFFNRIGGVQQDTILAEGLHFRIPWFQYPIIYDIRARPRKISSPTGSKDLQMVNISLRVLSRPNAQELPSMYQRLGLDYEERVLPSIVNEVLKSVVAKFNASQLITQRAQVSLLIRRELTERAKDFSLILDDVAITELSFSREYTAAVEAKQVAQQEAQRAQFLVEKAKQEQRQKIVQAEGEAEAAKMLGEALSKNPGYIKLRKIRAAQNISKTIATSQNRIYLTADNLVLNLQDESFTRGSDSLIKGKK
Chain of WT-PFKM (P08237 whole entry): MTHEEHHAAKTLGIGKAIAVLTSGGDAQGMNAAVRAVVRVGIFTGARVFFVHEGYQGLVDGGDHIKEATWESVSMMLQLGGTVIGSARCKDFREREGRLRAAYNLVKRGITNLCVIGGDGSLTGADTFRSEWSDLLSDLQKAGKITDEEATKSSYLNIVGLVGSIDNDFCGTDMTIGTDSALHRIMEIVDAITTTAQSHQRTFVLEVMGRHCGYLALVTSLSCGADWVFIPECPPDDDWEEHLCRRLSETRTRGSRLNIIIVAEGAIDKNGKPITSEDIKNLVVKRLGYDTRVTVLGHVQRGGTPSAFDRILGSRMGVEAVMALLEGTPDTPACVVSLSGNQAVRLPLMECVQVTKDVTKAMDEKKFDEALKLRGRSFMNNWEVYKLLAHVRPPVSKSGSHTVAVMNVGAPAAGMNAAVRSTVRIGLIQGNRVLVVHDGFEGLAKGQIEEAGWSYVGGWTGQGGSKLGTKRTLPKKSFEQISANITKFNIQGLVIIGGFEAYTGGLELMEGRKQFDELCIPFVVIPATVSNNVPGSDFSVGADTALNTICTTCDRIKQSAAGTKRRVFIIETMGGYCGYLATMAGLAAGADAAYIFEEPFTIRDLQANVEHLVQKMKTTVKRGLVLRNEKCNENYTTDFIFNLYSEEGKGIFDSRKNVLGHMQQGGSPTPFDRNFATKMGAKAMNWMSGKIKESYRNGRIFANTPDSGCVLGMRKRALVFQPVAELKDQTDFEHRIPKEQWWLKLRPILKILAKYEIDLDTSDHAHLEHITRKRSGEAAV
Chain of R140Q-IDH2 (P48735 40-452 R140Q): as the sequence (P48735 40-452 K299R/K413R) above, with R101Q, R260K, R374K counted along it
Chain of WT-IDH2 (P48735 40-452): as the sequence (P48735 40-452 K299R/K413R) above, with R260K, R374K counted along it
Chain of K413R-IDH2 (P48735 40-452 K413R): as the sequence (P48735 40-452 K299R/K413R) above, with R260K counted along it
Chain of annexin A4 (ANXA4) (P09525 whole entry): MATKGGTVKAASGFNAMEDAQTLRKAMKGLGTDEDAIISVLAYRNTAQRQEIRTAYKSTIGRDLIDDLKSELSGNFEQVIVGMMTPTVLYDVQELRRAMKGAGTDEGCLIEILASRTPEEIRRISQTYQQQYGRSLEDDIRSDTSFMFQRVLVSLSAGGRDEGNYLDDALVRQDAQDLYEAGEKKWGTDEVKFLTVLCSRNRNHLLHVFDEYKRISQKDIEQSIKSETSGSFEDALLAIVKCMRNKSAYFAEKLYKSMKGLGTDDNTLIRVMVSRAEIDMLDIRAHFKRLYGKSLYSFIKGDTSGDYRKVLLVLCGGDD
Chain of K373R-ABHD12 (Q8N2K0 whole entry K373R): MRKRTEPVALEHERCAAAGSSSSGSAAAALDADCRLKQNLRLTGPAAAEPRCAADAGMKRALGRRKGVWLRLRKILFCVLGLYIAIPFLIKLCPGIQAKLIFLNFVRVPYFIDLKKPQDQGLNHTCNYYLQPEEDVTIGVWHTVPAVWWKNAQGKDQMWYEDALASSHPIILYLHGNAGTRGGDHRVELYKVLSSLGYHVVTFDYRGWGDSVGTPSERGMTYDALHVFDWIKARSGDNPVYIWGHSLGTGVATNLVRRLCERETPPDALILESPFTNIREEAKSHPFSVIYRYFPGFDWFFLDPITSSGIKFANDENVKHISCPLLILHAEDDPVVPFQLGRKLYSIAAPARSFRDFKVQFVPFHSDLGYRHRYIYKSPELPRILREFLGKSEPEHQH
Chain of K678R-PFKM (P08237 whole entry K678R): as the sequence (P08237 whole entry) above, with K678R counted along it
Chain of mitochondrial citrate synthase (CS) (O75390 28-466): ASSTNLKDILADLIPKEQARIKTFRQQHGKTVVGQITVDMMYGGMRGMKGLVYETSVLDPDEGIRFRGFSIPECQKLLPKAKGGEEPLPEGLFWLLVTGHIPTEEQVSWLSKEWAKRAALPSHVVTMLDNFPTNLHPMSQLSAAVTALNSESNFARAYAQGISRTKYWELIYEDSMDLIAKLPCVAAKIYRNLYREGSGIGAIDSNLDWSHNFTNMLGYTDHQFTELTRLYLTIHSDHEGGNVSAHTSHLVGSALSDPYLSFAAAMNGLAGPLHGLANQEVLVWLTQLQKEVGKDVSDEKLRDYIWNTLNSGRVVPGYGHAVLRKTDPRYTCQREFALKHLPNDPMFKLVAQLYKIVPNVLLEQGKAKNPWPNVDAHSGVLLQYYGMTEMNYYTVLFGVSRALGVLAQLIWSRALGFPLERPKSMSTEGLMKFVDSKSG
Chain of K299R-IDH2 (P48735 40-452 K299R): as the sequence (P48735 40-452 K299R/K413R) above, with R374K counted along it
Chain of IDH2 (P48735 40-452): as the sequence (P48735 40-452 K299R/K413R) above, with R260K, R374K counted along it

pKa (ionization constants): 10.9
Compound: Cc1c(O)c(C=O)c(O)c(C(=O)CC(C)C)c1O [grandinol]
fold diminished rate compared to jensenone ([1]; vs jensenone): 30 fold

IC50 (R140Q-IDH2): 26.2 µM | effect on reductive activity (2-HG production) (R140Q-IDH2; 100 μM, 2 h, 20 °C): fully abolished the reductive activity | ligandability of K373 in ABHD12 (ABHD12 [2]): 76% | pKa (ionization constants): 10.5 | IC50 (WT-IDH2): 20.9 µM | effect on IDH2 oxidative activity (WT-IDH2; 100 μM, 1 h, 37 °C): complete functional inhibition | engagement of K35 in TTR (transthyretin (TTR)): selectively engaged | IC50 (K299R-IDH2): 29.8 µM | IC50 (K413R-IDH2): 21.4 µM | IC50 (K373R-ABHD12): 45.7 µM | IC50 (WT-ABHD12): 32.6 µM | residual ABHD12 LPS hydrolysis activity (WT-ABHD12; 100 μM, 1 h, 37 °C, 17:1 LPS substrate): 23% | IC50 (K299R/K413R-IDH2): > 100 µM | IC50 (WT-PFKM): 10.8 µM | inhibitory effect on catalytic activity of PFKM (WT-PFKM; 100 μM, 2 h, 37 °C, among the meroterpenoids assessed): most pronounced inhibitory effects | IC50 (K678R-PFKM): > 100 µM
Compound: CC(C)CC(=O)c1c(O)c(C=O)c(O)c(C=O)c1O [jensenone]
IDH2 homodimerization (IDH2): unexpected induction of IDH2 homodimerization | formation of high-molecular-weight ABHD12 aggregates (ABHD12 [3]): marked reduction in the monomeric form of ABHD12 and a concomitant increase in high-molecular-weight ABHD12 aggregates | oxidative activity following treatment (K299R/K413R-IDH2; double mutant K299R/K413R-IDH2, 100 μM, 1 h, 20 °C): essentially preserved its oxidative activity | levels of monoacylglycerophosphoserine LPS(18:0) (MDA-MB-231 cells [4]): significantly elevated levels | levels of stearic acid FA(18:0) (MDA-MB-231 cells [4]): concurrent reduction

engagement of K76 in CS [5]: exclusively targeted
Compound: CC(C)CC(=O)c1c(O)c(C=O)c2c(c1O)CC[C@@]1(CC[C@H]3C[C@@H]1C3(C)C)O2 [(−)-euglobal-G3]

ligandability of K128 in STMN1 (stathmin (STMN1)): 11% | ligandability of K24 in PHB2 (prohibitin-2 (PHB2)): 61%
Compound: CC(C)CC(=O)c1c(O)c(C=O)c2c(c1O)C[C@H]1C[C@H]3C[C@H](C3(C)C)[C@@]1(C)O2 [(−)-euglobal-G2]

Compound: O=Cc1c(O)cc(O)cc1O [phloroglucinaldehyde]
fold increased half-life / diminished rate compared to salicylaldehyde [1]: 80 fold

Compound: COc1c(O)c(C)c(C/C=C(\C)CC/C=C(\C)CC/C=C(\C)CC/C=C(\C)CC/C=C(\C)CC/C=C(\C)CC/C=C(\C)CC/C=C(\C)CC/C=C(\C)CCC=C(C)C)c(O)c1OC [ubiquinol]
calculated pKa1 [6]: 5.31 | calculated pKa2 [6]: 10.86

Compound: O=Cc1ccccc1 [benzaldehyde]
fold increased half-life / diminished rate compared to salicylaldehyde [1]: 10 fold

engagement of K246 in ANXA4 (annexin A4 (ANXA4)): exclusively targeted
Compound: CC(C)CC(=O)c1c(O)c(C=O)c(O)c2c1O[C@@]1(CC2)CC[C@H]2C[C@@H]1C2(C)C [(−)-euglobal-G4]
competitive blockade of azide probe (−)-11 labeling (MDA-MB-231 cells [7]): blockade of probe (−)-11 labeling for a subset of protein targets in a dose-dependent manner

ligandability of K128 in STMN1 (stathmin (STMN1)): 67% | ligandability of K99 in OCIAD2 (OCIAD2; MDA-MB-231 cells): 92% | ligandability of K99 in OCIAD2 (OCIAD2; MDA-MB-436 cells): 49% | ligandability of K24 in PHB2 (prohibitin-2 (PHB2)): 26%
Compound: (+)-euglobal-G2
